Compound activity deposited in PubChem BioAssay by several laboratories.
Shown is part of a subset that was picked to be rich in hits.
AP complement = alternative complement pathway inhibitors, primary screen, biochemical, ELISA, human serum, orthogonally pooled compounds | LPS-coated ELISA, C3 deposition; tested in compound mixtures | AID 1235, 2008 | 62,000 tested, 0.08% active | inhibition, % at 5 µM;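 active = inhibition above 30% in each of the two pooled mixtures holding the compound, so the lower value exceeds 30%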;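 also: 0% = serum in Mg-EGTA without compound and 100% = EDTA serum blank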
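Assay system: human serum alternative complement pathway, C3 deposition on LPS-coated wells; Dosing: 5 µM per compound in ten-compound mixtures; Detection: Anti-C3 ELISA, OD 450 nm; Buffer or medium: Mg2+-EGTA GVB++ buffer containing human serum at 1:15 dilution; Timing: 1 h at 37 °C; Replication: two different pools per compound.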
HePTP inh = inhibitors of human HePTP phosphatase, primary screen, biochemical, absorbance, leukemia target; recombinant HePTP phosphatase activity, OD absorbance; Tyrosine-protein phosphatase non-receptor type 7 (Homo sapiens), P35236; 110,000 tested, 0.64% active; inhibition, % at 20 µM; in the data active = inhibition above about 50%;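 also: plate controls were vehicle for no effect and reference inhibitor for full effect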
MMP-13 inhibitor = human MMP13 inhibitors, primary screen, biochemical, FRET peptide cleavage; MMP-13 fTHP FRET cleavage, Mca fluorescence; 65,000 tested, 0.07% active; Collagenase 3 (Homo sapiens), P45452; inhibition, % at 4 µM;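 active = inhibition above the mean of compound-free control plate wells plus 3 SD, cut at about 14% in these data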;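 also: 0% = DMSO wells and 100% = wells with reference MMP-13 inhibitor after basal subtraction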
Ecoli WT expand = growth inhibitors of wild-type E. coli, primary screen, strain BW25113, expanded library, OD600; growth inhibition, % at 100 µM; AID 710, 2007; 98,000 tested, 0.15% active; OD600 absorbance;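 active = growth inhibition above about 50% at one test dose, limit read from the data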;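 also: growth measured after 20 h incubation at 37 °C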
Ec RNAP inh = E. coli RNAP inhibitors, biochemical | inhibition, %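 (tested at 10 µM)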 | DNA-directed RNA polymerase subunit beta (Escherichia coli (strain K12)), P0A8V2 | AID 559, 2006 | E. coli RNA polymerase, fluorescence transcription assay | 62,000 tested, 0.2% active; in the data active = inhibition above about 20%;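 also: 0% = enzyme without compound and 100% = no enzyme blank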
Target sequence (P0A8V2 whole entry, looked up): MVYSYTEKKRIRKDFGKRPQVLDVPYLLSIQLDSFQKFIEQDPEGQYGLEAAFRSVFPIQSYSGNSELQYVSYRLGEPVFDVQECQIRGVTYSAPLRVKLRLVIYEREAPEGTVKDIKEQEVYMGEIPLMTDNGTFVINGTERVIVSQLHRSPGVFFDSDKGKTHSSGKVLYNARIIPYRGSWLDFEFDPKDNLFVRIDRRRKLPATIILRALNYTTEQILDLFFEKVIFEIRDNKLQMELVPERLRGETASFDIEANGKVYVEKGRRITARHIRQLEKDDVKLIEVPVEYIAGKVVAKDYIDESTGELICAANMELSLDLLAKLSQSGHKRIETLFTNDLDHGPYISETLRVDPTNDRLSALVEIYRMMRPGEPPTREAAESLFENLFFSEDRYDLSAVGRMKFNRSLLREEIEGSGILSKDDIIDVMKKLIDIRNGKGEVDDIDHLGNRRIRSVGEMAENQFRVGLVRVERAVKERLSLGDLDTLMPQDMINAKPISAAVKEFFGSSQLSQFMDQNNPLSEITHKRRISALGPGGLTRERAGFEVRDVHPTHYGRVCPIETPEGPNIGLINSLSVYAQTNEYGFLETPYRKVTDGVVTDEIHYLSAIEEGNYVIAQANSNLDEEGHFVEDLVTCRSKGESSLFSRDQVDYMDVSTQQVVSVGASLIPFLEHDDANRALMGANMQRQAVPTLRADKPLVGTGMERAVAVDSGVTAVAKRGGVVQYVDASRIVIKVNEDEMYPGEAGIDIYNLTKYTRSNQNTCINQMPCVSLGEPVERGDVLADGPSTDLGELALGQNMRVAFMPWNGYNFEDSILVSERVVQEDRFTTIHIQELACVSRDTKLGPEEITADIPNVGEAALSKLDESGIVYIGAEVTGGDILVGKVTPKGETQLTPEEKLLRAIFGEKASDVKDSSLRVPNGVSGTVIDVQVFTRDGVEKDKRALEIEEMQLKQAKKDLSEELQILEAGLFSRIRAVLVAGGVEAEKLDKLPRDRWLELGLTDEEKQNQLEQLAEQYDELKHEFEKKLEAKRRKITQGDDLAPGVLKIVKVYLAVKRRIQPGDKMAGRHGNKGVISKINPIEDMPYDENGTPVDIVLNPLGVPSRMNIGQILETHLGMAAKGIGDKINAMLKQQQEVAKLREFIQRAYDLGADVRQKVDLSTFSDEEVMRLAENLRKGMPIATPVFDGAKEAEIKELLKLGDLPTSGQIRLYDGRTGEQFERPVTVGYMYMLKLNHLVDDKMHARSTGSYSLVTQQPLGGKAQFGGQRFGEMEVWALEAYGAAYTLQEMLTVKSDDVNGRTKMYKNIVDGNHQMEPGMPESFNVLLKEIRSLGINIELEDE
Ecoli tolC = growth inhibitors of E. coli tolC mutant, primary screen, strain BW25113 ΔtolC::kan, 384-well. 65,000 tested, 2.2% active. OD615. growth inhibition, % at 10 µM (by protocol);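 active = growth inhibition at or above a cutoff equal to the mean over every tested compound plus 3 SD, cut at about 60% in these data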;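 also: growth measured after 20 h incubation at 37 °C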
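Test system: tolC-deleted E. coli BW25113; medium: LB with kanamycin 50 µg/mL; compound: single-point testing at 10 µM; incubation: 20 h compound exposure of bacteria at 37 °C; signal: OD at 615 nm; evaluation: growth inhibition in percent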
* = called active by the depositor; · = no result shown.

SMILES | AP complement | HePTP inh | MMP-13 inhibitor | Ecoli WT expand | Ec RNAP inh | Ecoli tolC
COc1ccc(OC)c(/C=C2/C=C(c3ccccc3)OC2=O)c1 | · | 6.2 | · | · | · | ·
COc1ccc(OC)c(C2C(C(=O)/C=C/c3ccccc3)=C(O)C(=O)N2CCCCCC(=O)O)c1 (stereo unspecified) | · | 78.2* | · | · | · | ·
CCCOc1cccc(C(=O)Nc2ccc(Br)cc2C(=O)O)c1 | · | -6.9 | · | · | · | ·
Cc1cc(NC(=O)COC(=O)[C@H](C)NC(=O)c2ccccc2)no1 | · | · | · | -4.0 | · | ·
CCc1ccccc1NC(=O)CN(c1cccc(C(F)(F)F)c1)S(C)(=O)=O | · | 8.2 | · | · | · | ·
COC(=O)C1=NN(C(=O)c2cccc(Br)c2)C(O)(c2ccc(Cl)cc2)C1 (stereo unspecified) | · | -10.3 | · | · | · | ·
COc1ccccc1-c1cc(C(=O)NCc2ccc(Cl)cc2)no1 | 6.6 | 2.5 | -2.3 | -3.0 | 4.5 | -3.7
CC1CCc2c(sc(NC(=O)c3ccc(Cl)c(Cl)c3)c2C(N)=O)C1 (stereo unspecified) | · | 104.7* | · | · | · | ·
O=C(Oc1c(Cl)cc(Cl)c2cccnc12)c1ccco1 | · | · | · | 100.0* | · | ·
c1ccc(-c2nc(N3CCCCCC3)c3ccccc3n2)nc1 | 18.8 | 9.4 | -10.7 | 26.0 | · | 100.0*
CC(C)C1O/C(=N/C(=O)Nc2ccc(Cl)c(Cl)c2)NC1=O (stereo unspecified) | -3.1 | · | 3.6 | 53.0* | 14.4 | 97.8*
O=C1c2ccccc2C(=O)C12OC(c1ccc(Cl)cc1)C1(C(=O)c3ccccc3C1=O)C2c1ccc(F)cc1 (stereo unspecified) | · | 13.2 | · | · | · | ·
CCCc1[nH]nc2c1C(c1ccc(OC)c(CSC3=NCCS3)c1)C(C#N)=C(N)O2 (stereo unspecified) | -2.9 | 3.7 | -1.6 | 5.0 | 11.6 | 86.9*
Cc1ccc(-c2cc(C(=O)O)c3cc(Br)ccc3n2)o1 | · | 104.0* | · | · | · | ·
CC1CCc2c(sc(NC(=O)c3cccc(Br)c3)c2C(N)=O)C1 (stereo unspecified) | · | -14.5 | · | · | · | ·
CCOC(=O)CSc1nc(C)cc(C)c1C#N | · | · | · | 7.0 | · | ·
CCOC(=O)c1c(C)n(OCc2ccccc2)c2ccc3c(no[n+]3[O-])c12 | 4.7 | 9.3 | 4.7 | -7.0 | 4.2 | 0.6
O=C(Nc1ccc(OC(F)(F)F)cc1)c1ccccc1Br | · | 4.7 | · | · | · | ·
COc1ccc(/C=N/Nc2nc(N3CCCCC3)nc(N3CCCCC3)n2)cc1OC | · | -16.0 | · | · | · | ·
CCOC(=O)Nc1sc2c(c1C(N)=O)CCC(C)C2 (stereo unspecified) | · | 102.7* | · | · | · | ·
O=C1c2ccccc2C(O)(Cc2ccccc2)N1C1CCCCC1 (stereo unspecified) | 15.6 | 0.0 | 1.8 | -4.0 | 8.6 | 100.0*
Cc1ccc(O)c(C(=O)CC(=O)c2cccc(F)c2)c1 | 4.9 | 9.6 | 2.0 | 16.0 | 3.2 | 100.0*
CCOC(=O)c1ccccc1N1C(=O)C=CC1=O | · | 4.7 | · | · | · | ·
Cc1cc(=O)oc2c1ccc1oc(/C(=N/O)c3ccccc3)c(C)c12 | 6.2 | -1.6 | -1.3 | 23.0 | 7.7 | 63.3*
CCCc1cc(=O)[nH]c(Nc2ccc(N3CCCCC3)cc2)n1 | 16.9 | 4.0 | 7.7 | 8.0 | 2.5 | 21.9
SMILES | AP complement | HePTP inh | MMP-13 inhibitor | Ecoli WT expand | Ec RNAP inh | Ecoli tolC
O=C(O)c1ccc(-n2c(O)c(/C=C3\C=Nc4ccccc43)sc2=S)cc1 | · | 57.4* | · | · | · | ·
CCN(CC)c1ccc(-n2c(O)c(C3=c4ccccc4=NC3=O)sc2=S)cc1 | · | -9.6 | · | · | · | ·
CC(C)C1=NN2C(=N)/C(=C/c3ccc(-c4ccc([N+](=O)[O-])cc4)o3)C(=O)N=C2S1 | · | 78.7* | · | · | · | ·
COC(=O)c1cccc(NC(=O)Cn2cnc3c2c(=O)n(C)c(=O)n3C)c1 | -22.5 | -0.3 | 14.9* | · | 4.5 | 1.7
COc1ccc(C(=O)N/N=C(/C)c2ccc3c4c(cccc24)CC3)cc1 | · | 8.0 | · | · | · | ·
CCOC(=O)c1ccc(N2C(=O)c3n[nH]c(C)c3C2c2ccc(OC)cc2OC)cc1 (stereo unspecified) | · | · | 1.2 | · | · | 68.1*
Cc1ccccc1CSc1nc2n(n1)C(c1cccs1)C1=C(CCCC1=O)N2 (stereo unspecified) | 7.7 | 9.6 | 1.7 | -12.0 | 7.8 | 100.0*
O=c1cc(-c2cc(O)c3c(O)c4ccccc4c(O)c3c2O)c(=O)c2c(=O)c3ccccc3c(=O)c1=2 | · | 84.0* | · | · | · | ·
CCOC(=O)CSc1n[nH]c(-c2ccco2)n1 | 12.8 | 6.6 | 1.8 | 2.0 | 5.6 | -9.0
COc1ccc(O)c(C(=O)CC(=O)c2ccc(F)cc2)c1 | 15.4 | -0.3 | -49.2 | 10.0 | 5.0 | 100.0*
Cc1ccc(-n2nc3cc(C)c(NC(=O)Cc4ccccc4)cc3n2)cc1 | · | 63.4* | · | · | · | ·
CC1(C)CC(=O)C2=C(C1)c1c(ccc3ccccc13)NC2c1cc([N+](=O)[O-])ccc1N1CCOCC1 (stereo unspecified) | · | 5.3 | · | · | · | ·
O=C(COc1ccc(Cl)cc1Cl)N1CCN(c2cccc(Cl)c2)CC1 | · | 4.1 | · | · | · | ·
C=CCc1c(C)nc(SCc2nc3ccccc3c(=O)[nH]2)[nH]c1=O | 6.1 | 1.4 | 4.5 | 5.0 | 10.2 | 100.0*
COc1ccccc1-c1cc(C(=O)NCc2ccccc2)no1 | 8.9 | 3.4 | -3.4 | -10.0 | 3.2 | 80.2*
Cc1c(C(=O)NC2CCSC2=O)cccc1[N+](=O)[O-] (stereo unspecified) | · | 54.9* | · | · | · | ·
COc1ccc(C(=O)C(CN2CCOCC2)c2ccccc2)cc1F (stereo unspecified) | 25.8 | 6.2 | -0.8 | 15.0 | -0.3 | 78.2*
N#Cc1nc(COc2ccc(Br)cc2)oc1NCCCn1ccnc1 | -4.3 | 5.1 | 2.4 | 38.0 | 3.7 | 96.9*
Cc1onc(-c2ccccc2)c1C(=O)Nc1ccc([N+](=O)[O-])cc1Br | · | 103.9* | · | · | · | ·
CC(C)c1ccc(/C=N/N=C2/NC(=O)CS2)cc1 | · | -8.3 | · | · | · | ·
CC1CCCCN1S(=O)(=O)c1ccc(NC(=O)c2cccc(-n3cnnn3)c2)cc1 (stereo unspecified) | 5.5 | 0.7 | 2.5 | -2.0 | 6.1 | 47.3
O=C1N=c2ccccc2=C1c1sc(=S)n(-c2ccc(C(=O)O)cc2)c1O | · | 100.0* | · | · | · | ·
CCc1ccc(NC(=O)CSc2nnc(Cc3cccn3C)n2-c2ccc(F)cc2)cc1 | 5.9 | -0.1 | 4.2 | -15.0 | 4.2 | 66.1*
CCN(CC)c1ccc(/C=N/N2C(=O)c3ccccc3C2=O)cc1 | · | 102.2* | · | · | · | ·
O=C(N/N=C/C(Br)=C/c1ccccc1)c1n[nH]c2c1CCC2 | · | · | · | -10.0 | · | ·
O=C(Nc1ccc(Cl)c(Cl)c1)OCc1cccnc1 | 1.3 | 11.4 | -2.2 | 21.0 | 6.6 | 91.9*
CCOC(=O)c1cccc2c1-c1ccccc1/C2=N/O | 0.6 | -2.6 | 5.1 | 3.0 | 0.0 | 100.0*
COc1ccc(CC(=O)Nc2cc(C(=O)O)cc(C(=O)O)c2)cc1OC | · | -10.3 | · | · | · | ·
O=C(NC(=S)Nc1ccc(Cl)c(-c2nc3cc(Cl)ccc3o2)c1)c1ccco1 | · | 7.2 | · | · | · | ·
